Source: PubChem
Sampled rows, rich in hits. Any-hit rate of the full collection: about 4.5%.
OX1R antag-1: antagonists of human orexin 1 receptor (OX1R); Orexin/Hypocretin receptor type 1 (Homo sapiens), O43613; AID 485270, 2010; OX1R-expressing cells, FRET antagonist read-out; hit rate 1.8% among 330,000; inhibition, % at 6.6 µM; in the data active = inhibition mostly above about 38%, no sharp cut-off; inactive = mostly below about 40%
OX1R antag-2: OX1R (HCRTR1) antagonists, primary screen, fluorescence, CHO/OX1R cells, Fluo-8 calcium, orexin A. Orexin/Hypocretin receptor type 1 (Homo sapiens), O43613. Fluo-8 calcium fluorescence. inhibition, % at 5 µM. hit rate 0.43% among 330,000;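 active = inhibition above its plate's threshold, mean inhibition of all tested compounds on the plate plus 3 SD, cut at about 37% in these data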
TAAR1 antag: human TAAR1 antagonists, primary screen, Fluo-8 calcium fluorescence, CHO RD-HGA16 cells | AID 624466, 2012 | antagonist | Trace amine-associated receptor 1 (Homo sapiens), Q96RJ0 | inhibition, % at 3 µM | hit rate 1.5% among 360,000;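 active = inhibition above a per-plate cutoff, the mean inhibition of test compounds on that plate plus 3 SD, cut at about 49% in these data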
Target sequence (Q96RJ0 whole entry, looked up): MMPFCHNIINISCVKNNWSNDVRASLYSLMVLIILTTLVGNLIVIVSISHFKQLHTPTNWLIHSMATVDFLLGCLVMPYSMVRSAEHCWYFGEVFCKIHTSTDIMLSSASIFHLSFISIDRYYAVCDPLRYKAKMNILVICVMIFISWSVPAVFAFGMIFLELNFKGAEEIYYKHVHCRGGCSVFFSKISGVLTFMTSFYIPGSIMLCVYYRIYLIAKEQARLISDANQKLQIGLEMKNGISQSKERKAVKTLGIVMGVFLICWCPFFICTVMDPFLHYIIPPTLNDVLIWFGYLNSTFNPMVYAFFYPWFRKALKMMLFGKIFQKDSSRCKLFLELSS
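System: RD-HGA16 CHO cells with stable hTAAR1 and Gα16 | Probe or stimulus: EC80 β-phenethylamine stimulus | Dosing: 3 µM, single point | Times: Dye loading 75 min at 37 °C, then 30 min room temperature | Measured by: Fluo-8 calcium-sensitive fluorescence | Read-out basis: % inhibition of agonist calcium response | Replicates: n of 1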
CHO parental Ca: ATP-evoked calcium signal inhibitors, parental CHO, primary screen, counter-screen for OX1R antagonist project, cell-based, fluorescence, Fluo-8 calcium dye; parental CHO-K1, ATP-induced calcium, Fluo-8 fluorescence; inhibition, % at 5.6 µM; hit rate 0.63% among 330,000;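 active = inhibition above that plate's mean sample inhibition plus 3 SD, cut at about 26% in these data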
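Test system: untransfected parental CHO cell line. Compound: one dose, 5.6 µM nominal. Detection: intracellular calcium via Fluo-8 no-wash fluorescent dye. Measure: % inhibition. Benchmarks: ATP-challenged DMSO wells low, unchallenged DMSO wells high.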
TAAR1 ag: human TAAR1 agonists, primary screen, Fluo-8 calcium fluorescence, CHO RD-HGA16 cells; activation, % at 3 µM; Trace amine-associated receptor 1 (Homo sapiens), Q96RJ0; vehicle wells 0%, saturating PEA agonist 100%; hit rate 0.99% among 360,000;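 active = activation above the mean activation of all test compounds in the run plus 3 SD, cut at about 38% in these data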
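test system = CHO RD-HGA16 cells carrying human TAAR1 plus Gα16 | schedule = 17-24 h seeding, 75 min 37 °C dye, 30 min RT | compound dosing = 3 µM single concentration | control set = DMSO and PEA EC100 | replicates = n 1 | signal = Fluo-8 fluorescence, 5 s baseline then 140 s kinetic read | measure = percent activation vs PEA EC100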
GPR7 antagonist: GPR7 receptor antagonists, primary screen, cell-based, fluorescence, single concentration; hit rate 1.1% among 290,000; GPR7-expressing cells, fluorescence antagonist assay; inhibition, % at 4.4 µM; Neuropeptides B/W receptor type 1 (Homo sapiens), P48145; in the data active = inhibition above about 16%, passing the limit was not always enough;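 also: cells stimulated with the agonist NPW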
Target sequence (P48145 whole entry, looked up): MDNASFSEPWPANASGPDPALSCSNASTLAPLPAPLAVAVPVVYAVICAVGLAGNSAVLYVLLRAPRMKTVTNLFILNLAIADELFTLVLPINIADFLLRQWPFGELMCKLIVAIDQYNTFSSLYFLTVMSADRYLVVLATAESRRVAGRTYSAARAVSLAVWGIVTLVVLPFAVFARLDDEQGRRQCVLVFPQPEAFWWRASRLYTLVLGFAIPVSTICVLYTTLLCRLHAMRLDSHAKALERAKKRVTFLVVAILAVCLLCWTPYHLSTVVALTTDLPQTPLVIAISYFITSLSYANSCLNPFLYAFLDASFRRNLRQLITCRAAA
nonsel antag count: nonselective antagonists in TAAR1 counter-screen cells, counter-screen for hTAAR1 antagonist project, cell-based, fluorescence, calcium | counterscreen cell line, antagonist mode | hit rate 77% among 2,400 | inhibition, % at 3 µM | shares compounds with TAAR1 antag; in the data active = inhibition above about 22%;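 also: CHO-Ga16 host cells stimulated with ATP at an EC80 level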
TAAR1 ant conf: human TAAR1 antagonists, retest of hits, confirmation, cell-based, fluorescence; shares compounds with TAAR1 antag; TAAR1-expressing cells, fluorescence antagonist read-out; inhibition, % at 3 µM; hit rate 40% among 2,400; in the data active = inhibition above about 49%;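 also: CHO-Ga16 host cells challenged with agonist PEA near its EC80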
Ga16 nonsel ag: calcium activation in Ga16-expressing cells, counter-screen for TAAR1 antagonist project, cell-based, fluorescence. shares compounds with TAAR1 antag. agonist counterscreen. activation, % at 3 µM. hit rate 18% among 2,400. AID 651953, 2012; in the data active = activation above about 12%
TAAR1 ag counter: TAAR1 activation by candidate antagonists – cell-based, fluorescence, counter-screen for TAAR1 antagonist project. hit rate 2% among 2,400. shares compounds with TAAR1 antag. hTAAR1 cell line, agonist mode. activation, % at 3 µM. AID 651955, 2012; in the data active = activation above about 37%;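 also: CHO cells stably expressing TAAR1 with calcium dye readout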
Each line names hits and unclear results; the compound was inactive in the other large screens (follow-up assays come after a bar, where shown).

O=C(NC1(Cc2ccccc2)CCN(CCc2cccs2)C1=O)c1ccccc1 (stereo not drawn)	none (no result: GPR7 antagonist)
CCN(CC(=O)Nc1ccccc1C(F)(F)F)C(=O)c1ccc2[nH]c3c(c2c1)CC(C)CC3 (stereo not drawn)	none (no result: GPR7 antagonist)
O=C(CCCCCn1c(=S)[nH]c2ccc(Br)cc2c1=O)NCC1CCCO1 (stereo not drawn)	none
CC(C)CN(CC(C)C)S(=O)(=O)N1CCC(C(=O)NCCc2ccc(Cl)cc2)CC1	TAAR1 antag 49 | nonsel antag count 32 | TAAR1 ant conf 53 | Ga16 nonsel ag inactive | TAAR1 ag counter inactive
O=C(NCC1CCCO1)C(c1cccnc1)N(C(=O)Cc1cccs1)c1ccccc1 (stereo not drawn)	TAAR1 antag 54.0 | nonsel antag count inactive | TAAR1 ant conf inactive | Ga16 nonsel ag inactive | TAAR1 ag counter inactive
COc1ccc(C2CC(c3ccccc3)=NN2C(=O)COC(=O)CNC(=O)c2ccccc2)cc1 (stereo not drawn)	TAAR1 antag 66.7 | nonsel antag count 43.0 | TAAR1 ant conf 54.3 | Ga16 nonsel ag 21.8 | TAAR1 ag counter inactive
O=C(O)CCNc1nc(-c2ccccc2)nc2ccccc12	none
C=CCNc1cccc2c1S(=O)(=O)N[C@H](C)CO2	none (no result: OX1R antag-1, OX1R antag-2, CHO parental Ca, GPR7 antagonist)
CCOC(=O)c1ccc2ncc(C(=O)OCC)c(Nc3ccc(N4CCOCC4)cc3)c2c1	TAAR1 antag 57 | nonsel antag count 36 | TAAR1 ant conf 57 | Ga16 nonsel ag inactive | TAAR1 ag counter inactive
Cc1ccc(C)c(Nc2cc(C(=O)NCc3cccnc3)c3ccccc3n2)c1	TAAR1 antag 50 | nonsel antag count 22 | TAAR1 ant conf inactive | Ga16 nonsel ag inactive | TAAR1 ag counter inactive
CN(C(=O)c1sc2nc(N3CCOCC3)c3c(c2c1N)CCCC3)c1ccccc1	TAAR1 antag 58.8 | nonsel antag count inactive | TAAR1 ant conf inactive | Ga16 nonsel ag inactive | TAAR1 ag counter inactive
C[C@@H]1CN([C@@H](C)CO)C(=O)CCCn2nncc2CO[C@@H]1CN(C)S(=O)(=O)c1ccc(Oc2ccccc2)nc1	none (no result: OX1R antag-1, OX1R antag-2, CHO parental Ca, GPR7 antagonist)
C[C@@H]1CN([C@H](C)CO)C(=O)CCCn2cc(nn2)CO[C@H]1CN(C)S(=O)(=O)c1ccc2ccccc2c1	none (no result: OX1R antag-1, OX1R antag-2, CHO parental Ca, GPR7 antagonist)
COc1ccc([C@@H]2C[C@H]3[C@@H](CN2S(=O)(=O)c2ccccc2)C(=O)C[C@@H](c2cccc4ccccc24)N3S(=O)(=O)c2ccc(C)cc2)cc1	none (no result: OX1R antag-1, OX1R antag-2, CHO parental Ca, GPR7 antagonist)
O=C(c1cc(-c2cccnc2)nc2ccc(Br)cc12)N1CCN(c2ncccn2)CC1	TAAR1 antag 51 | nonsel antag count 34 | TAAR1 ant conf 57 | Ga16 nonsel ag inactive | TAAR1 ag counter inactive
N=c1n(CCN2CCCCC2)c2ccccc2n1CC(=O)c1cccc([N+](=O)[O-])c1	none
O=C(c1ccc([N+](=O)[O-])s1)N1CCN(c2ncccn2)CC1	none (no result: OX1R antag-1, OX1R antag-2, CHO parental Ca, GPR7 antagonist)
COc1cccc(OC)c1OCCOc1ccc(C(=O)c2ccccc2)cc1	TAAR1 antag 52 | nonsel antag count 31 | TAAR1 ant conf 59 | Ga16 nonsel ag inactive | TAAR1 ag counter inactive
O=C(COC(=O)c1cc[n+]([O-])cc1)Nc1ccccc1Sc1ccccc1	TAAR1 antag 104.7 | nonsel antag count inactive | TAAR1 ant conf inactive | Ga16 nonsel ag inactive | TAAR1 ag counter inactive
O=[N+]([O-])c1ccccc1C(O)Cc1ccccn1 (stereo not drawn)	none (no result: OX1R antag-1, OX1R antag-2, CHO parental Ca, GPR7 antagonist)
N#Cc1ccc(/C=C/C(=O)c2cccnc2)cc1	none
COc1ccc(C2=NOC(Cn3nc(C(=O)NCc4cccc(Br)c4)cc3-c3ccccc3)C2)cc1 (stereo not drawn)	TAAR1 antag 57 (no result: GPR7 antagonist) | nonsel antag count 30 | TAAR1 ant conf inactive | Ga16 nonsel ag inactive | TAAR1 ag counter inactive
COc1ccc(OC)c(NC(=O)Cc2csc(NC(=O)Nc3ccccc3OC)n2)c1	TAAR1 antag 65 (no result: GPR7 antagonist) | nonsel antag count 39 | TAAR1 ant conf 54 | Ga16 nonsel ag inactive | TAAR1 ag counter inactive
CN(C)c1cc(Nc2cccc(O)c2)c([N+](=O)[O-])c2nonc12	none
CC(=O)c1ccc(N2CCN(C(=O)CCCc3nc4ccccc4s3)CC2)cc1	TAAR1 antag 60 | nonsel antag count 34 | TAAR1 ant conf inactive | Ga16 nonsel ag inactive | TAAR1 ag counter inactive
COc1ccc2[nH]c(=O)c(CN(c3ccccc3)S(=O)(=O)c3ccccc3)cc2c1	TAAR1 antag 52 | nonsel antag count 26 | TAAR1 ant conf 52 | Ga16 nonsel ag inactive | TAAR1 ag counter inactive
O=C(c1ccccc1)c1ccc2nc(-c3ccc(NC(=O)c4ccccc4F)cc3)[nH]c2c1	TAAR1 antag 59 | nonsel antag count 29 | TAAR1 ant conf 59 | Ga16 nonsel ag inactive | TAAR1 ag counter inactive
COCCNC(=O)c1cc(-c2ccc(-c3ccccc3)cc2)nc2ccccc12	TAAR1 antag 55 | nonsel antag count 25 | TAAR1 ant conf inactive | Ga16 nonsel ag inactive | TAAR1 ag counter inactive
Cc1c(C(=O)N(C)Cc2ccccc2)oc2ccc(S(=O)(=O)N3CCCC3)cc12	none
COc1ccc(NC(=O)Cc2csc(NC(=O)Nc3ccccc3OC)n2)c(OC)c1	TAAR1 antag 69 (no result: GPR7 antagonist) | nonsel antag count inactive | TAAR1 ant conf inactive | Ga16 nonsel ag inactive | TAAR1 ag counter inactive
Cc1cc(C)c(Cn2c(=O)[nH][nH]c2=O)cc1Cn1c(=O)[nH][nH]c1=O	none (no result: OX1R antag-1, OX1R antag-2, CHO parental Ca, GPR7 antagonist)
Cc1ccccc1N1CCN(C2CCCN(C(=O)c3cn4cccc(C)c4n3)C2)CC1 (stereo not drawn)	TAAR1 antag 57 (no result: OX1R antag-1, OX1R antag-2, CHO parental Ca) | nonsel antag count 30 | TAAR1 ant conf inactive | Ga16 nonsel ag inactive | TAAR1 ag counter inactive
